Results of several laboratories.
Compare with care: the assays were run in different laboratories.
Organism: Plasmodium falciparum
Read-out: parasite growth

Cc1ccc(-c2ccc3ncc4c(c3c2)n(-c2cccc(C(F)(F)F)c2)c(=O)n4C)cn1 — IC50 (resazurin; 3D7; gametocyte): < 100 nM
C[C@@H]1CC[C@H]2[C@@H](C)C(=O)O[C@@H]3O[C@@]4(C)CC[C@@H]1[C@]32OO4 — IC50 (W2; drug-resistant strain, blood stage): 0.009 µg/mL
C[C@H]1[C@@H](O)O[C@@H]2O[C@@]3(C)CC[C@H]4[C@H](C)CC[C@@H]1[C@@]24OO3 — IC50 (3D7; 24 h; blood stage): 25.2 nM
O=C(Nc1ccccc1-c1nc2c(C(=O)O)cccc2o1)c1ccccc1 — IC50 (SYBR Green; blood stage): 75800 nM
CCN(CC)CCCC(C)Nc1ccnc2cc(Cl)ccc12 (stereo not shown) — IC50 (3D7; 96 h; blood stage): 3 nM
FC(F)(F)c1ccc(CNCCNc2nc3cc(Cl)ccc3n2Cc2ccccc2)cc1 — IC50 (NF54; blood stage): 2780 nM
O=C(O)c1ccc(-n2nc(-c3ccccc3O)nc2-c2ccccc2O)cc1 — IC50 (SYBR Green; blood stage): 47700 nM
NCCCNc1nc2ccccc2n1Cc1ccccc1 — IC50 (NF54; blood stage): 4090 nM
CCN(CC)CCCC(C)Nc1ccnc2cc(Cl)ccc12 (stereo not shown) — IC50: 201 nM
O=C(O)c1cc(-c2ccc(Br)cc2)nc2ccc(Cl)cc12 — IC50 (SYBR Green; blood stage): 60000 nM
C[C@@H]1CN(c2nc3cc(Cl)ccc3n2Cc2ccccc2)C[C@H](C)N1 — IC50 (NF54; blood stage): 216 nM
CC(C)Cn1c(=O)n(C)c(=O)c2c(-c3cncn3C)n(Cc3cccc4ccccc34)nc21 — IC50 (SYBR Green; blood stage): 4820 nM
CN1CCN(C2CCN(c3nccc4[nH]c(-c5ccc(F)c(C(F)(F)F)c5)nc34)CC2)CC1 — IC50 (NF54; blood stage): < 100 nM
C#CCCCCCCCCCCCC(O)CC(O)CO (stereo not shown) — IC50 (W2; drug-resistant strain, blood stage): 32.5 µg/mL
O=C(Nc1ccccc1C(=O)O)c1ccc(-c2ccc(F)cc2)cc1 — IC50 (resazurin; NF54; 48 h; gametocyte): > 10000 nM
COC1=CC(c2ccc[nH]2)=NC1=Cc1ccc(CCCCCCCCCCCO)[nH]1 — IC50 (D6; blood stage): 59 nM
FC(F)(F)c1ccc2c(c1)nc(N1CCNCC1)n2Cc1ccccc1 — IC50 (NF54; blood stage): 310 nM
C#CCCCCCCCCC=CCC(O)CC(O)CO (stereo not shown) — IC50 (D6; blood stage): > 47.6 µg/mL
C[C@@H]1CC[C@H]2[C@@H](C)C(=O)O[C@@H]3O[C@@]4(C)CC[C@@H]1[C@]32OO4 — IC50 (W2; 72 h; drug-resistant strain, blood stage): 0.0038 µg/mL
NCCN(C(=O)c1ccc(Cl)cc1Cl)c1ccc(OCc2ccc(Cl)cc2)cc1 — IC50 (SYBR Green; blood stage): 2810 nM
Clc1ccc2c(nc(N3CCNCC3)n2Cc2ccccc2)c1Br — IC50 (NF54; blood stage): 71 nM
Cc1ccc(C(=O)Nc2ccc(S(=O)(=O)O)c3cc(S(=O)(=O)O)cc(S(=O)(=O)O)c23)cc1NC(=O)c1cccc(NC(=O)Nc2cccc(C(=O)Nc3cc(C(=O)Nc4ccc(S(=O)(=O)O)c5cc(S(=O)(=O)O)cc(S(=O)(=O)O)c45)ccc3C)c2)c1 — IC50 (SYBR Green; blood stage): > 100000 nM
C/C=C/C=C/C=C/c1c(O)cc(CC=C(C)C)c(O)c1C=O — IC50 (W2; 72 h; drug-resistant strain, blood stage): 1.1 µg/mL
NCCCNc1nc2cc(Br)ccc2n1Cc1ccccc1 — IC50 (NF54; blood stage): 382 nM
COc1cc(C)c(-c2ccc(O)c3c2C[C@@H](C)N[C@@H]3C)c2cccc(O)c12 (single isomer, unassigned) — IC50 (SYBR Green; NF54; blood stage): 38.4 nM
CC[C@@H](C)[C@H]1O[C@@H](c2c(O)c(-c3ccccc3)cn(O)c2=O)[C@H](C)C[C@@H]1C — IC50 (W2; 72 h; drug-resistant strain, blood stage): 0.2 µg/mL
Fc1cc(F)cc(-c2nc3c(N4CCC(CN5CCN(CC(F)(F)F)CC5)CC4)nccc3[nH]2)c1 — IC50 (NF54; blood stage): < 100 nM
O=C(Nc1ccc2c(c1)B(O)OC2)Nc1ccc(F)c(C(F)(F)F)c1 — IC50 (NF54; blood stage): 3100 nM
CC1=C(C)C(c2ccc[nH]2)=NC1=Cc1ccc(CCCCCCCCCC(C)O)[nH]1 (stereo not shown) — IC50 (D6; blood stage): 1080 nM
C[C@@]12CC[C@@H](O)[C@]3(C)C4=CC(=O)OCC4=C[C@@H](OC1=O)C23 (stereo partly shown) — IC50 (D6; 72 h; blood stage): 0.9 µg/mL
O=C(Nc1cc(F)ccc1C(=O)O)c1ccc(-c2ccccc2)cc1 — IC50 (resazurin; NF54; 48 h; gametocyte): 105 nM
c1ccc(Cn2c(N3CCNCC3)nc3cc(-c4ccccc4)ccc32)cc1 — IC50 (NF54; blood stage): 6960 nM
NC(N)=Nc1ccc(-c2ccc(-c3ccc(N=C(N)N)c(Cl)c3)o2)cc1Cl — IC50 (SYBR Green; blood stage): 249 nM
CCN(CC)CCCC(C)Nc1ccnc2cc(Cl)ccc12 (stereo not shown) — IC50 (D6; blood stage): 0.016 µg/mL
O=C1C(O)=C([C@H]2CC[C@H](c3ccc(Cl)cc3)CC2)C(=O)c2ccccc21 — IC50 (3D7; 24 h; blood stage): 6.5 nM
COC1=CC(c2cccn2C)=NC1=Cc1ccc(CCCCCCCCCC(C)O)[nH]1 (stereo not shown) — IC50 (D6; blood stage): 2330 nM
O=C(O)c1ccc(F)cc1NC(=O)c1ccccc1-c1ccccc1 — IC50 (resazurin; NF54; 48 h; gametocyte): > 10000 nM
CO[C@H]1/C=C/O[C@@]2(C)Oc3c(C)c(O)c4c(O)c(c(/C=N/N5CCN(C)CC5)c(O)c4c3C2=O)NC(=O)/C(C)=C\C=C[C@H](C)[C@H](O)[C@@H](C)[C@@H](O)[C@@H](C)[C@H](OC(C)=O)[C@@H]1C — IC50 (SYBR Green; blood stage): 7810 nM
C=CCCCCCCCCCCCC(O)CC(O)CO (stereo not shown) — IC50 (D6; blood stage): 29.7 µg/mL
Cc1cccc(C(=O)O)c1NC(=O)c1ccccc1-c1ccccc1 — IC50 (resazurin; NF54; 48 h; gametocyte): > 10000 nM
